According to PMC11047177 (ESMO Open, 2024):

Assay: Phase I study NCT03854227: DLTs and adverse events
Type: in vivo, human
Outline: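 Open-label, multicentre first-in-human trial in adults (ECOG 0–1) with advanced or metastatic tumours. Oral test compound, q.d. or b.i.d., on an empty stomach in continuous 28-day cycles. Part 1 started at 0.5 mg q.d., with escalation guided by a two-parameter Bayesian logistic regression model on cycle 1 DLTs. Part 2 ran at 6 mg q.d. AEs were graded by CTCAE 5.0 and summarised descriptively by dose level.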

[1] = Part 2 N = 26, 6 mg q.d., any grade
[2] = Part 2 N = 26, 6 mg q.d., grade ≥3
[3] = overall (part 1 + part 2), N=54

Cc1ncnc2c1ccn2[C@@H]1C[C@H](Oc2cc(C(F)F)c(F)c3c2CNCC3)[C@@H](O)[C@H]1O [PF-06939999]
TRAE Anemia (Part 1 N = 28, any grade): 12 (43) n (%)
TRAE Any (Part 1 N = 28, any grade): 24 (86) n (%)
TRAE Decreased appetite (Part 1 N = 28, any grade): 6 (21) n (%)
TRAE Dysgeusia (Part 1 N = 28, any grade): 9 (32) n (%)
TRAE Dyspepsia (Part 1 N = 28, any grade): 2 (7) n (%)
TRAE Fatigue (Part 1 N = 28, any grade): 9 (32) n (%)
TRAE Hypomagnesemia (Part 1 N = 28, any grade): 4 (14) n (%)
TRAE Leukopenia (Part 1 N = 28, any grade): 3 (11) n (%)
TRAE Nausea (Part 1 N = 28, any grade): 8 (29) n (%)
TRAE Neutropenia (Part 1 N = 28, any grade): 3 (11) n (%)
TRAE Thrombocytopenia (including platelet count decreased) (Part 1 N = 28, any grade): 9 (32) n (%)
TRAE Vomiting (Part 1 N = 28, any grade): 1 (4) n (%)
TRAE Weight decreased (Part 1 N = 28, any grade): 0 n (%)
TRAE Anemia (Part 1 N = 28, grade ≥3): 8 (29) n (%)
TRAE Any (Part 1 N = 28, grade ≥3): 12 (43) n (%)
TRAE Decreased appetite (Part 1 N = 28, grade ≥3): 0 n (%)
TRAE Dysgeusia (Part 1 N = 28, grade ≥3): 0 n (%)
TRAE Dyspepsia (Part 1 N = 28, grade ≥3): 0 n (%)
TRAE Fatigue (Part 1 N = 28, grade ≥3): 2 (7) n (%)
TRAE Hypomagnesemia (Part 1 N = 28, grade ≥3): 0 n (%)
TRAE Leukopenia (Part 1 N = 28, grade ≥3): 0 n (%)
TRAE Nausea (Part 1 N = 28, grade ≥3): 0 n (%)
TRAE Neutropenia (Part 1 N = 28, grade ≥3): 1 (4) n (%)
TRAE Thrombocytopenia (including platelet count decreased) (Part 1 N = 28, grade ≥3): 6 (21) n (%)
TRAE Vomiting (Part 1 N = 28, grade ≥3): 0 n (%)
TRAE Weight decreased (Part 1 N = 28, grade ≥3): 0 n (%)
TRAE Anemia [1]: 11 (42) n (%)
TRAE Any [1]: 21 (81) n (%)
TRAE Decreased appetite [1]: 7 (27) n (%)
TRAE Dysgeusia [1]: 3 (12) n (%)
TRAE Dyspepsia [1]: 4 (15) n (%)
TRAE Fatigue [1]: 6 (23) n (%)
TRAE Hypomagnesemia [1]: 1 (4) n (%)
TRAE Leukopenia [1]: 2 (8) n (%)
TRAE Nausea [1]: 9 (35) n (%)
TRAE Neutropenia [1]: 1 (4) n (%)
TRAE Thrombocytopenia (including platelet count decreased) [1]: 13 (50) n (%)
TRAE Vomiting [1]: 3 (12) n (%)
TRAE Weight decreased [1]: 3 (12) n (%)
TRAE Anemia [2]: 7 (27) n (%)
TRAE Any [2]: 11 (42) n (%)
TRAE Decreased appetite [2]: 0 n (%)
TRAE Dysgeusia [2]: 0 n (%)
TRAE Dyspepsia [2]: 0 n (%)
TRAE Fatigue [2]: 1 (4) n (%)
TRAE Hypomagnesemia [2]: 0 n (%)
TRAE Leukopenia [2]: 1 (4) n (%)
TRAE Nausea [2]: 0 n (%)
TRAE Neutropenia [2]: 1 (4) n (%)
TRAE Thrombocytopenia (including platelet count decreased) [2]: 6 (23) n (%)
TRAE Vomiting [2]: 0 n (%)
TRAE Weight decreased [2]: 0 n (%)
TRAE Anemia (Total N = 54, any grade): 23 (43) n (%)
TRAE Any (Total N = 54, any grade): 45 (83) n (%)
TRAE Decreased appetite (Total N = 54, any grade): 13 (24) n (%)
TRAE Dysgeusia (Total N = 54, any grade): 12 (22) n (%)
TRAE Dyspepsia (Total N = 54, any grade): 6 (11) n (%)
TRAE Fatigue (Total N = 54, any grade): 15 (28) n (%)
TRAE Hypomagnesemia (Total N = 54, any grade): 5 (9) n (%)
TRAE Leukopenia (Total N = 54, any grade): 5 (9) n (%)
TRAE Nausea (Total N = 54, any grade): 17 (32) n (%)
TRAE Neutropenia (Total N = 54, any grade): 4 (7) n (%)
TRAE Thrombocytopenia (including platelet count decreased) (Total N = 54, any grade): 22 (41) n (%)
TRAE Vomiting (Total N = 54, any grade): 4 (7) n (%)
TRAE Weight decreased (Total N = 54, any grade): 3 (6) n (%)
TRAE Anemia (Total N = 54, grade ≥3): 15 (28) n (%)
TRAE Any (Total N = 54, grade ≥3): 23 (43) n (%)
TRAE Decreased appetite (Total N = 54, grade ≥3): 0 n (%)
TRAE Dysgeusia (Total N = 54, grade ≥3): 0 n (%)
TRAE Dyspepsia (Total N = 54, grade ≥3): 0 n (%)
TRAE Fatigue (Total N = 54, grade ≥3): 3 (6) n (%)
TRAE Hypomagnesemia (Total N = 54, grade ≥3): 0 n (%)
TRAE Leukopenia (Total N = 54, grade ≥3): 1 (2) n (%)
TRAE Nausea (Total N = 54, grade ≥3): 0 n (%)
TRAE Neutropenia (Total N = 54, grade ≥3): 2 (4) n (%)
TRAE Thrombocytopenia (including platelet count decreased) (Total N = 54, grade ≥3): 12 (22) n (%)
TRAE Vomiting (Total N = 54, grade ≥3): 0 n (%)
TRAE Weight decreased (Total N = 54, grade ≥3): 0 n (%)
Patients who discontinued treatment due to AEs (all 54 patients, 6 patients): 11%
Recommended part 2 dose (RP2D) (oral, selected from safety and PK/PD modeling): 6 mg q.d.
Grade ≥3 TRAE Anemia [3]: 28%
Grade ≥3 TRAE Fatigue [3]: 6%
Grade ≥3 TRAE Neutropenia [3]: 4%
